Measurements collected from several papers.
Target: Serine/threonine-protein kinase BRSK2 (BRSK2, Homo sapiens, UniProt Q8IWQ3)
Residues used in one study (Q8IWQ3 1-736): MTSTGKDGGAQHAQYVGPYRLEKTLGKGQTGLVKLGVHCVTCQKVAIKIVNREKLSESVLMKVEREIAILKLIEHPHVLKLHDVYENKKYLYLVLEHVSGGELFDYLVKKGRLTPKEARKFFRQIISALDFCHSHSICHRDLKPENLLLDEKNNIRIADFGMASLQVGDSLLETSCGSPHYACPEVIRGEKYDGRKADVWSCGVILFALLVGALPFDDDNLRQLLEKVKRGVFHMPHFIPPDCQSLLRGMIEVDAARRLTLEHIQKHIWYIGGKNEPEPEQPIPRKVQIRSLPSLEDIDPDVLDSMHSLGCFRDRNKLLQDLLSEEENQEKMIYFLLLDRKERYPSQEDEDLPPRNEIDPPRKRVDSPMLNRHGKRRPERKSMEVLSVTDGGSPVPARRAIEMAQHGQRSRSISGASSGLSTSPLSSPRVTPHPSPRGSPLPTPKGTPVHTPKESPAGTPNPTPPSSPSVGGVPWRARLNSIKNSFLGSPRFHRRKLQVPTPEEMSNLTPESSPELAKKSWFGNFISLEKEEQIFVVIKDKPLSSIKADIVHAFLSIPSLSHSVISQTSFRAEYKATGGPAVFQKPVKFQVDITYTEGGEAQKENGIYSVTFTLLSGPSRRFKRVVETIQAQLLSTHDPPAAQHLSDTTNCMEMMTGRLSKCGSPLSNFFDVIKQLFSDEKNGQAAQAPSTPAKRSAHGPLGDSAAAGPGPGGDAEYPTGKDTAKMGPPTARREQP

SMILES | assay | setting | measurement | value
FC(F)(F)Oc1cccc(-c2cnc3ccc(-c4ccncc4)nn23)c1 | enzyme activity, inhibitor, radiometric | 1 µM | activity vs control | 81%
Cc1ccc(Nc2nccc(N(C)c3ccc4c(C)n(C)nc4c3)n2)cc1S(N)(=O)=O | enzyme activity, inhibitor | 10 µM | inhibition | -11%
FC(F)(F)c1ccc2c(c1)nc(-c1cccnc1)n2C1CC1 | cell-free assay, competition with immobilised ligand | 1 µM | remaining binding | 90%
O=C1NC(=O)c2cc(Nc3ccc(F)cc3)c(Nc3ccc(F)cc3)cc21 | cell-free assay | 0.5 µM | remaining signal | 96.8%
CCOC(=O)c1cc2cc(-c3cc(C(=O)NCc4ccc(C(=O)O)cc4)nn3C)ccc2[nH]1 | cell-free assay, competition with immobilised ligand | 0.1 µM | remaining binding | 67%
CC(C)(O)[C@H]1CC[C@H](Nc2ccc3ncc(-c4cccc(C(F)(F)F)c4)n3n2)CC1 | enzyme activity, inhibitor | 1 µM | remaining activity | 94.4%
Cn1c(=O)n(-c2ccc(C(C)(C)C#N)cc2)c2c3cc(-c4cnc5ccccc5c4)ccc3ncc21 | enzyme activity, inhibitor | 10 µM | remaining activity | 89%
CC(C)(C)C(=O)c1sc(NC2CCCCC2)nc1N | enzyme activity, inhibitor | 10 µM | remaining activity | 95%
CNC(=O)c1cc(Oc2ccc(NC(=O)Nc3ccc(Cl)c(C(F)(F)F)c3)cc2)ccn1 | cell-free assay | 0.5 µM | remaining signal | 103%
Cc1cc(-n2nc(Cc3cc(F)cc(C(F)(F)F)c3)nc2C)ccc1C(N)=O | cell-free assay, competition with immobilised ligand | 1 µM | remaining binding | 77%
CCCOc1ccc(OC)c(F)c1C(=O)c1ccc(C(=O)N[C@@H]2CNC[C@H]2NC(=O)c2ccc3[nH]ncc3c2)cc1 | enzyme activity, inhibitor | 10 µM | remaining activity | 33%
CS(=O)(=O)N1CCCC(NC(=O)[C@H](CCC2CCCCC2)NC(=O)c2ccc(CNC(=O)c3cnc4ccccn34)cc2)C1 (stereo partly shown) | cell-free assay, competition with immobilised ligand | 0.1 µM | remaining binding | 100%
CCCS(=O)(=O)Nc1ccc(F)c(C(=O)c2c[nH]c3ncc(-c4ccc(Cl)cc4)cc23)c1F | enzyme activity, inhibitor | 1 µM | inhibition | < 10%
Cc1ccc(NC(=O)c2ccc(C)c(C(F)(F)F)c2)cc1C#Cc1nn(C2CCC(O)CC2)c2ncnc(N)c12 (stereo not shown) | cell-free assay | 10 µM | remaining signal | 93%
Oc1ccc(-c2nc(-c3ccncc3)c(-c3ccc(F)cc3)[nH]2)cc1 | cell-free assay | 0.5 µM | remaining signal | 101%
CC(=O)c1c(NS(C)(=O)=O)c2cc(-c3ccc(Cl)cc3)c(-c3ccc(Cl)cc3Cl)nc2n(C)c1=O | cell-free assay, competition with immobilised ligand | 1 µM | remaining binding | 90%
CC/C(=N\NC(=O)NCc1cccc(O)c1)c1ccc(O)c(C)c1O | enzyme activity, inhibitor | 0.1 µM | inhibition | 3.7%
O=C(Nc1cnn(-c2csc(C(=O)NC3COC3)c2)c1)Nc1ccccc1Cl | enzyme activity, inhibitor | 5 µM | remaining activity | 102%
CC(C)(C)c1nc(-c2cccc(NS(=O)(=O)c3c(F)cccc3F)c2F)c(-c2ccnc(N)n2)s1 | enzyme activity, inhibitor, radiometric | 1 µM | remaining activity | 50%
Nc1ncnc2occ(-c3ccc(NC(=O)Nc4cc(C(F)(F)F)ccc4F)cc3)c12 | cell-free assay, inhibitor | 20 µM | remaining signal | 6.6%
COc1cc(Nc2cnc(C#N)c(O[C@H](C)CN(C)C)n2)ncc1-c1cnn(C)c1 | enzyme activity, inhibitor, radiometric | 1 µM | remaining activity | 23%
Cc1c(C(=O)O)cc(-c2ccc(C3CCNCC3)cc2)c2ccc(-c3ccc(C(F)(F)F)cc3)cc12 | binding, competition with immobilised ligand | 1 µM | remaining binding | 100%
COc1ccc(COc2ccc(Cc3cnc(N)nc3N)cc2OC)cc1 | cell-free assay | 0.5 µM | remaining signal | 96.8%
CN(C)C(=O)Cn1cc(-c2nc([C@@](C)(c3ccc(-c4cnc(N)nc4)cc3)C3CC3)no2)cn1 | cell-free assay, competition with immobilised ligand | 1 µM | remaining binding | 100%
Cc1cnc(NC2CCOCC2)nc1-n1cnc(C(=O)NC(CN)c2cc(F)cc(Cl)c2)c1 (stereo not shown) | enzyme activity, inhibitor, radiometric | 1 µM | remaining activity | 42%
Oc1cccc(-c2nc(N3CCOCC3)c3oc4ncccc4c3n2)c1 | enzyme activity, inhibitor | 10 µM | remaining activity | 99%
CSc1cccnc1N1CCN(Cc2nc3ccccc3[nH]2)CC1 | cell-free assay, competition with immobilised ligand | 1 µM | remaining binding | 100%
CN1CC(Oc2cnc(C#N)cc2-c2ccn3nc(NC(=O)C4CC4)cc3c2)C1 | enzyme activity, inhibitor | 1 µM | inhibition | 16%
